Assay results reported in ChEMBL document CHEMBL3774374, “The Effect of Small Molecules on Sterol Homeostasis: Measuring 7-Dehydrocholesterol in Dhcr7-Deficient Neuro2a Cells and Human Fibroblasts” (J Med Chem, 2016).
Calls of active or inactive are those of the source. No cut-off for these calls is given here.

What was measured:
[1] = target: T1, Lanosterol 14-alpha demethylase (Mus musculus, UniProt Q8K0C4); assay: Inhibition of 14 alpha demethylase in Dhcr7-deficient mouse Neuro2a cells assessed as decrease in desmosterol levels at 1 uM by LC-MS/GC-MS analysis; assay type: cell-based
T1 sequence (Q8K0C4 whole entry): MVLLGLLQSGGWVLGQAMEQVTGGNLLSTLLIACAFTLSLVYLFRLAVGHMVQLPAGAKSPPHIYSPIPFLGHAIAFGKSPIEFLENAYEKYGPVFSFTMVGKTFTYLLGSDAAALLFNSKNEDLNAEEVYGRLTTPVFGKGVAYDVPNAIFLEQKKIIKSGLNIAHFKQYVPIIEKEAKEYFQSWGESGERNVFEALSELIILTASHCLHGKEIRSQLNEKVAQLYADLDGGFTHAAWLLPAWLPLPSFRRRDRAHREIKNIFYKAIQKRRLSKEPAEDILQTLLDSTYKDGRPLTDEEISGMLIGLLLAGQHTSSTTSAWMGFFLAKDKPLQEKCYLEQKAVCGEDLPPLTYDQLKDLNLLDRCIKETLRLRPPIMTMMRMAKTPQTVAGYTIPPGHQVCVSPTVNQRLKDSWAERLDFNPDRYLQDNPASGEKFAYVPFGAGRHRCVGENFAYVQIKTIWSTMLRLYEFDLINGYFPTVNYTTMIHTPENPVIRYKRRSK
Procedure, shortened: (§1)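 Dhcr7-deficient Neuro2a cells (13000/well, 0.5% FBS medium) on predeposited compound, 24 h at 37 °C. Hoechst-stained and imaged to count cells. Lysed in methanol containing isotope-labelled sterol standards, derivatized with PTAD 20 min at RT, then isocratic C18 UPLC-MS/SRM. Remaining extract silylated with BSTFA for GC-MS, quantified against d7-cholesterol. Follow-up runs in triplicate.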

[2] = target: T1, Lanosterol 14-alpha demethylase; assay: Inhibition of 14 alpha demethylase in Dhcr7-deficient mouse Neuro2a cells assessed as decrease in 7-DHC levels at 1 uM by LC-MS/GC-MS analysis; assay type: cell-based; procedure, shortened: as §1
[3] = target: T1, Lanosterol 14-alpha demethylase; assay: Inhibition of 14 alpha demethylase in Dhcr7-deficient mouse Neuro2a cells assessed as increase in cholesterol levels at 1 uM by LC-MS/GC-MS analysis; assay type: cell-based; procedure, shortened: as §1
[4] = target: T1, Lanosterol 14-alpha demethylase; assay: Inhibition of 14 alpha demethylase in Dhcr7-deficient mouse Neuro2a cells assessed as increase in lanosterol levels at 1 uM by LC-MS/GC-MS analysis; assay type: cell-based; procedure, shortened: as §1
[5] = Antiproliferative activity against Dhcr7-deficient mouse Neuro2a cells at 500 nM; assay type: cell-based; conditions: n2a, 0.5 µM
Procedure, shortened: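 Dhcr7-deficient Neuro2a cells treated with compound; proliferation followed by Hoechst nuclear staining and automated microscope imaging with cell counts per well.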

[6] = target: T2, Delta(24)-sterol reductase (Mus musculus) (UniProt Q8VCH6); assay: Inhibition of Dhcr24 in Dhcr7-deficient mouse Neuro2a cells assessed as increase in 7-dehydrodesmosterol levels at 1 uM by LC-MS/GC-MS analysis; assay type: cell-based; procedure, shortened: as §1
T2 sequence (whole entry): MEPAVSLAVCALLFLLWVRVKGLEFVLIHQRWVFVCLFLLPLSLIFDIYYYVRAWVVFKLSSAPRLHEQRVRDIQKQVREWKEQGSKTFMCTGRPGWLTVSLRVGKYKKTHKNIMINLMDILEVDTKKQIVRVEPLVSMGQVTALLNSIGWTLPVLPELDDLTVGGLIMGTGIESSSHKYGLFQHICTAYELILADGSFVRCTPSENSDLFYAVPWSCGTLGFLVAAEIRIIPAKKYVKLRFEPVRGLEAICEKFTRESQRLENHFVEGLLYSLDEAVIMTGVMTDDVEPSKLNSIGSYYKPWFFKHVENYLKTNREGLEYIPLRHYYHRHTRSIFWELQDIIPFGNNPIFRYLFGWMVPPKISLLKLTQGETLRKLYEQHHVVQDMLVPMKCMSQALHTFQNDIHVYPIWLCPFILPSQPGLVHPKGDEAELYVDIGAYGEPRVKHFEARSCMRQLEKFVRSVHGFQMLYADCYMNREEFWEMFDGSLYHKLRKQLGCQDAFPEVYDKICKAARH

[7] = target: 3-beta-hydroxysteroid-Delta(8),Delta(7)-isomerase (Homo sapiens) (UniProt Q15125); assay: Inhibition of delta 8-7 isomerase in human SLOS fibroblasts assessed as decrease in 7-DHC levels at 10 nM after 5 days by LC-MS/GC-MS analysis
Sequence of 3-beta-hydroxysteroid-Delta(8),Delta(7)-isomerase (Homo sapiens) (Q15125 whole entry): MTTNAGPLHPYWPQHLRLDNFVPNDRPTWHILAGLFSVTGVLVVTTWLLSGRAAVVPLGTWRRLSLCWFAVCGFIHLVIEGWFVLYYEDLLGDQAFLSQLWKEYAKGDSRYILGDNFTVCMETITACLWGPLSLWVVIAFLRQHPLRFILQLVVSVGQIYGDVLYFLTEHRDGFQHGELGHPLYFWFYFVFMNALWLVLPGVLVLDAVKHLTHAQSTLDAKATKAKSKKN
Procedure, shortened: (§2)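 SLOS patient skin fibroblasts (passage 8–20) grown in 96-well plates in delipidated serum with compound for 5 days; three different SLOS lines. Sterols quantified by PTAD-derivatized UPLC-MS plus GC-MS; 7-DHC expressed as percentage of untreated cells.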

[8] = Cytotoxicity against human SLOS fibroblasts at 5 uM after 5 days by Cell Titer assay; assay type: cell-based; conditions: fibroblast, 120 h
[9] = target: T2, Delta(24)-sterol reductase (Mus musculus); assay: Inhibition of DR24 in Dhcr7-deficient mouse Neuro2a cells assessed as decrease in 7-DHC levels at 1 uM by LC-MS/GC-MS analysis; assay type: cell-based; procedure, shortened: as §1
[10] = tested on: Fibroblast; assay: Decrease in cholesterol levels in human SLOS fibroblasts at 10 nM after 5 days by LC-MS/GC-MS analysis; assay type: functional, cell-based; procedure, shortened: as §2
[11] = target: T3, 3-beta-hydroxysteroid-Delta(8),Delta(7)-isomerase (Mus musculus) (UniProt P70245); assay: Inhibition of delta 8-7 isomerase in Dhcr7-deficient mouse Neuro2a cells assessed as decrease in 7-DHC levels at 1 uM by LC-MS/GC-MS analysis; assay type: cell-based; procedure, shortened: as §1
T3 sequence (whole entry): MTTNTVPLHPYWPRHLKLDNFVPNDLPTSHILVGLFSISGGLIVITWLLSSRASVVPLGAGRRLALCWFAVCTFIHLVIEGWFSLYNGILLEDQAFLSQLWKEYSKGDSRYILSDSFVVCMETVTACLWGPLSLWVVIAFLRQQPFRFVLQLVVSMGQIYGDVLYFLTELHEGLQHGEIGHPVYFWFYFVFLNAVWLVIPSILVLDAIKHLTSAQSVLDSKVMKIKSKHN

[12] = target: T4, Delta(24)-sterol reductase (Homo sapiens) (UniProt Q15392); assay: Inhibition of DR24 in human SLOS fibroblasts assessed as decrease in 7-DHC levels at 10 nM after 5 days by LC-MS/GC-MS analysis; procedure, shortened: as §2
T4 sequence (whole entry): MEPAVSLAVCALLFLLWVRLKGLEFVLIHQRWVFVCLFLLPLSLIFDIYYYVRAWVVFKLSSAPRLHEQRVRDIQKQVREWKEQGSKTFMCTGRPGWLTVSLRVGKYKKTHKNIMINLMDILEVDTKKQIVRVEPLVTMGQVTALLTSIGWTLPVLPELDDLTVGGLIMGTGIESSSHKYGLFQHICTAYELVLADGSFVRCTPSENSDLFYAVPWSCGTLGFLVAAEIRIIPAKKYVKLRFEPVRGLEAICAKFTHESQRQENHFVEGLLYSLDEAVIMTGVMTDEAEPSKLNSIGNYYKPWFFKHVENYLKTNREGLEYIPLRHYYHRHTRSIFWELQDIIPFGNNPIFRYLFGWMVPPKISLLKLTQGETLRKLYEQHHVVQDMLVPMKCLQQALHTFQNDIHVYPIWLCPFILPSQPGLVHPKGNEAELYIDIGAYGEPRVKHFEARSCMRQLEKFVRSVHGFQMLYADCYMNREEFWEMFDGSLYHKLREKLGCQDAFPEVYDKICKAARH

[13] = target: T2, Delta(24)-sterol reductase (Mus musculus); assay: Inhibition of C-24 reductase in Dhcr7-deficient mouse Neuro2a cells assessed as increase in desmosterol levels at 1 uM by LC-MS/GC-MS analysis; assay type: cell-based; procedure, shortened: as §1
[14] = target: T2, Delta(24)-sterol reductase (Mus musculus); assay: Inhibition of C-24 reductase in Dhcr7-deficient mouse Neuro2a cells assessed as increase in zymosterol levels at 1 uM by LC-MS/GC-MS analysis; assay type: cell-based; procedure, shortened: as §1
[15] = target: T2, Delta(24)-sterol reductase (Mus musculus); assay: Inhibition of DR24 in mouse Neuro2a cells assessed as decrease in 7-DHC levels at 1 uM by LC-MS/GC-MS analysis; assay type: cell-based
Procedure, shortened: (§3)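 Control Neuro2a cells (10000/well, 0.5% FBS) on compound, 24 h. Hoechst cell count, then methanol lysis with labelled standards (d7-7-DHC, 13C3-desmosterol, 13C3-lanosterol), PTAD derivatization 20 min at RT, UPLC-MS SRM. GC-MS of silylated extract for further sterols.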

[16] = target: T3, 3-beta-hydroxysteroid-Delta(8),Delta(7)-isomerase (Mus musculus); assay: Inhibition of delta 8-7 isomerase in mouse Neuro2a cells assessed as decrease in 7-DHC levels at 1 uM by LC-MS/GC-MS analysis; assay type: cell-based; procedure, shortened: as §3
[17] = target: T3, 3-beta-hydroxysteroid-Delta(8),Delta(7)-isomerase (Mus musculus); assay: Inhibition of delta 8-7 isomerase in Dhcr7-deficient mouse Neuro2a cells assessed as decrease in cholesterol levels at 1 uM by LC-MS/GC-MS analysis; assay type: cell-based
Procedure, shortened: (§4)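 Follow-up (verification) assay in 96-well plates, run as the 384-well screen, in triplicate, at varying compound concentrations. Cells counted by Hoechst imaging, washed with PBS, then lysed in MeOH with BHT/TPP and isotope standards (d7-Chol, d7-7-DHC, 13C3-Des, 13C3-Lan). Sterols derivatised with PTAD for 20 min at RT and quantified by C18 UPLC-MS (SRM). Remaining sample silylated with BSTFA and run on GC-MS, quantified against d7-Chol.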

[18] = target: T3, 3-beta-hydroxysteroid-Delta(8),Delta(7)-isomerase (Mus musculus); assay: Inhibition of delta 8-7 isomerase in Dhcr7-deficient mouse Neuro2a cells assessed as increase in zymostenol levels at 1 uM by LC-MS/GC-MS analysis; assay type: cell-based; procedure, shortened: as §4
[19] = target: T3, 3-beta-hydroxysteroid-Delta(8),Delta(7)-isomerase (Mus musculus); assay: Inhibition of delta 8-7 isomerase in Dhcr7-deficient mouse Neuro2a cells assessed as increase in zymosterol levels at 1 uM by LC-MS/GC-MS analysis; assay type: cell-based; procedure, shortened: as §4

inhibition (INH) [1] | inhibition (INH) [2] | inhibition (INH) [3] | inhibition (INH) [4] | inhibition [6] | inhibition [7] | inhibition [9] | inhibition [11] | inhibition [12] | inhibition [13] | inhibition [14] | SMILES | Activity [5] | Activity [8] | Activity [10] | Decrease in 7-DHC levels (active/inactive call) [15] | Activity (decrease in 7-DHC levels) [16] | inhibition [17] | inhibition [18] | inhibition [19]
Active | Active | Active | Active | – | – | – | – | – | – | – | Oc1c(Cl)cc(Cl)c2cccnc12 [CHLOROXINE] | Toxic | – | – | – | – | – | – | –
Active | Active | Active | Active | – | – | – | – | – | – | – | Oc1c(Cl)cc(Cl)c(Cl)c1Cc1c(O)c(Cl)cc(Cl)c1Cl [HEXACHLOROPHENE] | Toxic | – | – | – | – | – | – | –
– | – | – | – | Active | Active | Active | Active | Active | Active | – | COc1ccc2c(c1)OC(C)(C)[C@@H](c1ccccc1)[C@@H]2c1ccc(OCCN2CCCC2)cc1 [LEVORMELOXIFENE] | – | Toxic | inactive | – | – | – | – | –
– | – | – | – | – | Active | Active | Active | Active | Active | Active | O=C(c1ccc(OCCN2CCCCC2)cc1)c1c(-c2ccc(O)cc2)sc2cc(O)ccc12 [RALOXIFENE] | – | Toxic | inactive | Active | Active | – | – | –

SMILES | inhibition (INH) [1] | inhibition (INH) [2] | inhibition (INH) [3] | inhibition (INH) [4] | inhibition [6] | inhibition [7] | inhibition [9] | inhibition [11] | inhibition [12] | inhibition [13] | inhibition [14] | Activity [5] | Activity [8] | Activity [10] | Decrease in 7-DHC levels (active/inactive call) [15] | Activity (decrease in 7-DHC levels) [16] | inhibition [17] | inhibition [18] | inhibition [19]
CC/C(=C(\c1ccccc1)c1ccc(OCCN(C)C)cc1)c1ccccc1 [TAMOXIFEN] | – | – | – | – | – | Active | Active | Active | Active | – | – | – | Toxic | inactive | Active | Active | Active | Active | Active
